Source: ChEMBL document CHEMBL5528013 (Eur J Med Chem, 2024)

Key:
[1] = tested on: K562; experiment: Antiproliferative activity against human K562 cells assessed as inhibition of cell growth incubated for 72 hrs by resazurin dye based assay; format: functional; details: K562, 72 h
Outline: (§1)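 Logarithmic-phase cells were seeded at 5000 per well and treated 24 h later, in triplicate, with various concentrations for 72 h. MOLM14 lines were grown in RPMI with 10 % FBS, and other lines per provider instructions, all at 37 °C and 5 % CO2. Resazurin was then added for 4–6 h and fluorescence read. GI50 was taken from percent growth versus DMSO control, fitted with a variable-slope normalized-response model; at least three runs.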

[2] = tested on: MOLM-14; format: functional, cell-based; details: Homo sapiens, MOLM-14, 72 h
[3] = tested on: MOLM-14; experiment: Antiproliferative activity against human MOLM-14 cells assessed as inhibition of cell growth incubated for 72 hrs by resazurin dye based assay; format: functional; details: MOLM-14, 72 h; outline: as §1
[4] = tested on: MOLM-14; experiment: Antiproliferative activity against human MOLM-14 cells harboring FLT3-D835Y mutant assessed as inhibition of cell growth incubated for 72 hrs by resazurin dye based assay; format: functional; details: MOLM-14, 72 h; outline: as §1
[5] = target: T1, Receptor-type tyrosine-protein kinase FLT3 (Homo sapiens, UniProt P36888); experiment: Inhibition of FLT3 (unknown origin) by bioluminescent ADP-Glo assay
T1 sequence (P36888 whole entry): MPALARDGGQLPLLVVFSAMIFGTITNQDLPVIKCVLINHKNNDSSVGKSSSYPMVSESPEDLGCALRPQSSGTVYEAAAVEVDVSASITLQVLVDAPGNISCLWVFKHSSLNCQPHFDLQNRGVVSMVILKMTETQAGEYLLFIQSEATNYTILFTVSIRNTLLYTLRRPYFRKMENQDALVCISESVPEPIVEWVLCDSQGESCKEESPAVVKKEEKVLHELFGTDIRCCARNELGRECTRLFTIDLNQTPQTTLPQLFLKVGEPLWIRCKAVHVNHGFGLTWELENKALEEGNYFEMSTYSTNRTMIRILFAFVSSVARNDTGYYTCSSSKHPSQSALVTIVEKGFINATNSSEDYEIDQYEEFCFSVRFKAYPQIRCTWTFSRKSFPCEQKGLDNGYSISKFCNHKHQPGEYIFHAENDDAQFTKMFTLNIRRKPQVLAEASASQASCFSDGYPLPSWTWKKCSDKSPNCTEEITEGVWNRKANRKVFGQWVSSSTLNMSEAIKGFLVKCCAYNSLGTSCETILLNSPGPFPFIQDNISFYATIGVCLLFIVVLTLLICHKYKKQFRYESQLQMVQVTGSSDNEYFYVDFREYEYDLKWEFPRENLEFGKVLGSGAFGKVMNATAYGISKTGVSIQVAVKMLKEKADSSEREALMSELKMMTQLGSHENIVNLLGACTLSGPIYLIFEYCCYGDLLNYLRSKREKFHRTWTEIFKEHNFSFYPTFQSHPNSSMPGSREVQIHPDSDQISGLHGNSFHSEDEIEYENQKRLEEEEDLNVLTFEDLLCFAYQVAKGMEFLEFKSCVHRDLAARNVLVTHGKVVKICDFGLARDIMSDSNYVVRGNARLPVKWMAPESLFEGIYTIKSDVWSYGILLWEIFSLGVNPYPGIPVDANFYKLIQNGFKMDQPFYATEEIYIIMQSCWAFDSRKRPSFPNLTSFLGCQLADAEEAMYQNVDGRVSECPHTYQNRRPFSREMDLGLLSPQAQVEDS

[6] = tested on: MDA-MB-231; experiment: Antiproliferative activity against human MDA-MB-231 cells lacking FLT3 activating mutations assessed as inhibition of cell growth incubated for 72 hrs by resazurin dye based assay; format: functional; details: MDA-MB-231, 72 h; outline: as §1
[7] = Cytotoxicity against HEK293 cells lacking FLT3 activating mutations assessed as inhibition of cell growth incubated for 72 hrs by resazurin dye based assay; format: toxicity; details: human; outline: as §1

IC50 [1] | IC50 [2] | IC50 [3] | IC50 [4] | IC50 [5] | IC50 [6] | SMILES | IC50 at 72 h [7]
> 1000 nM | 90.7 nM | 6.76 nM | 4.39 nM |  |  | C=Cc1ccc(Nc2cccc(-c3cnc4cc(-c5cnn(C)c5)ccn34)n2)cc1 | 
> 1000 nM | 142 nM | 13.5 nM | 8.91 nM |  |  | CC(C)c1ccc(Nc2cccc(-c3cnc4cc(-c5cnn(C)c5)ccn34)n2)cc1 | 
> 1000 nM | 412 nM | 154 nM | 265 nM | 288 nM | > 1000 nM | Cn1cc(-c2ccn3c(-c4cccc(Nc5cccc(C(C)(C)C)c5)n4)cnc3c2)cn1 | 993 nM
> 1000 nM | 160 nM | 33.3 nM | 18.9 nM |  |  | Cn1cc(-c2ccn3c(-c4cccc(Nc5ccc(C(F)(F)F)cc5)n4)cnc3c2)cn1 | 
927 nM | 294 nM | 9.03 nM | 3.62 nM |  |  | CCc1ccc(Nc2cccc(-c3cnc4cc(-c5cnn(C)c5)ccn34)n2)cc1 | 
> 1000 nM | 792 nM | 76.6 nM | 76.6 nM |  |  | Cn1cc(-c2ccn3c(-c4cccc(Nc5ccc(C(=O)OC(C)(C)C)cc5)n4)cnc3c2)cn1 | 
> 1000 nM | 238 nM | 3.25 nM | 1.41 nM |  |  | Cn1cc(-c2ccn3c(-c4cccc(Nc5ccc(N6CCOCC6)cc5)n4)cnc3c2)cn1 | 
> 1000 nM | 135 nM | 18.3 nM | 48 nM |  |  | Cn1cc(-c2ccn3c(-c4cccc(Nc5ccc(C#N)cc5)n4)cnc3c2)cn1 | 
736 nM | 337 nM | 28.8 nM | 23.1 nM |  |  | Cn1cc(-c2ccn3c(-c4cccc(Nc5ccc(Cl)cc5)n4)cnc3c2)cn1 | 
924 nM | 7.42 nM | 0.51 nM | 0.87 nM |  |  | CCN(CC)CCOc1ccc(Nc2cccc(-c3cnc4cc(-c5cnn(C)c5)ccn34)n2)cc1 | 
> 1000 nM | > 1000 nM | 99 nM | 121 nM |  |  | CCOC(=O)Cc1ccc(Nc2cccc(-c3cnc4cc(-c5cnn(C)c5)ccn34)n2)cc1 | 
219 nM | 18.9 nM |  | 5.67 nM |  |  | Cc1ccc(Nc2cccc(-c3cnc4cc(-c5cnn(C)c5)ccn34)n2)cc1 | 
923 nM | 314 nM | 6.82 nM | 5.19 nM |  |  | Cn1cc(-c2ccn3c(-c4cccc(Nc5ccc([N+](=O)[O-])cc5)n4)cnc3c2)cn1 | 
> 1000 nM | > 1000 nM |  | 41.9 nM |  |  | Cn1cc(-c2ccn3c(-c4cccc(Nc5ccc(C(C)(C)C)cc5)n4)cnc3c2)cn1 | 
> 1000 nM | 462 nM | 19.3 nM | 49.9 nM |  |  | Cn1cc(-c2ccn3c(-c4cccc(Nc5ccc(OC(F)(F)F)cc5)n4)cnc3c2)cn1 | 
274 nM | 14.4 nM | 2.38 nM | 1.65 nM |  |  | COc1ccccc1Nc1cccc(-c2cnc3cc(-c4cnn(C)c4)ccn23)n1 | 
 | 920 nM | 6.09 nM | 4.91 nM |  |  | Cn1cc(-c2ccn3c(-c4cccc(Nc5ccc6c(c5)OCO6)n4)cnc3c2)cn1 | 

The remaining lines, values behind:

SMILES | IC50 [1] | IC50 [2] | IC50 [3] | IC50 [4] | IC50 [5] | IC50 [6] | IC50 at 72 h [7]
CCc1nc(C(N)=O)c(Nc2ccc(N3CCC(N4CCN(C)CC4)CC3)c(OC)c2)nc1NC1CCOCC1 [GILTERITINIB] | > 1000 nM |  |  |  |  |  | 
Cn1cc(-c2ccn3c(-c4cccc(Nc5cccc(C(F)(F)F)c5)n4)cnc3c2)cn1 | 132 nM | 28.9 nM | 2.24 nM | 3.2 nM |  |  | 
Cc1ccc(-n2nc(C(C)(C)C)cc2Nc2cccc(-c3cnc4cc(-c5ccc(S(C)(=O)=O)cc5)ccn34)n2)cc1 | > 1000 nM | > 1000 nM | 278 nM | 613 nM |  |  | 
COc1cc2/c(=N/c3ccc(Br)cc3F)nc[nH]c2cc1OCC1CCN(C)CC1 [VANDETANIB] |  | > 20000 nM |  |  |  |  | 
Cn1cc(-c2ccn3c(-c4cccc(Nc5ccc(OCCN6CCCCC6)cc5)n4)cnc3c2)cn1 | > 1000 nM | 9.8 nM | 0.19 nM | 0.77 nM |  |  | 
Cc1ccc(-n2nc(C(C)(C)C)cc2Nc2cccc(-c3cnc4cc(-c5cnn(C)c5)ccn34)n2)cc1 | > 1000 nM | > 1000 nM | 162 nM | 414 nM |  |  | 
CC1CN(c2cccc(-c3cnc4cc(-c5cnn(C)c5)ccn34)n2)CCN1C(=O)OC(C)(C)C (stereo not drawn) | > 1000 nM | 426 nM | 101 nM | 353 nM |  |  | 
Cn1cc(-c2ccn3c(-c4cccc(NCc5c(F)cccc5F)n4)cnc3c2)cn1 | 119 nM | 566 nM | 1.31 nM | 5.9 nM |  |  | 
Cn1cc(-c2ccn3c(-c4cccc(Nc5cc(C(C)(C)C)nn5-c5ccc(F)cc5)n4)cnc3c2)cn1 | > 1000 nM | > 1000 nM | 18 nM | 56 nM |  |  | 
COc1cc(Nc2cccc(-c3cnc4cc(-c5ccc(S(C)(=O)=O)cc5)ccn34)n2)cc(OC)c1OC | > 1000 nM | 130 nM |  | 43.9 nM | 94.6 nM | > 1000 nM | > 1000 nM
Cn1cc(-c2ccn3c(-c4ccc(Cl)cc4)cnc3c2)cn1 | > 1000 nM | 293 nM | 16.9 nM | 166 nM |  |  | 
Cn1cc(-c2ccn3c(-c4cccc(Nc5cnccn5)n4)cnc3c2)cn1 | 115 nM | 259 nM | 4.03 nM | 2.46 nM |  |  | 
Cn1cc(-c2ccn3c(-c4cccc(Nc5cc(C(C)(C)C)nn5C)n4)cnc3c2)cn1 | 210 nM | 32.6 nM | 3.8 nM | 2.59 nM |  |  | 
Cn1cc(-c2ccn3c(-c4cccc(Cl)c4)cnc3c2)cn1 | > 1000 nM | 304 nM | 29.5 nM | 591 nM |  |  | 
Cn1cc(-c2ccn3c(-c4cccc(N5CCN(C(=O)OC(C)(C)C)CC5)n4)cnc3c2)cn1 | > 1000 nM | 794 nM | 51.9 nM | 259 nM |  |  | 
Cn1cc(-c2ccn3c(-c4ccccc4Cl)cnc3c2)cn1 | > 1000 nM | > 1000 nM | 397 nM | > 1000 nM |  |  | 
Cn1cc(-c2ccn3c(-c4cccc(Nc5ccccc5C(F)(F)F)n4)cnc3c2)cn1 | 262 nM | 184 nM | 0.95 nM | 0.31 nM |  |  | 
COC(=O)c1ccc(C)c(Nc2cccc(-c3cnc4cc(-c5cnn(C)c5)ccn34)n2)c1 | > 1000 nM | > 1000 nM | 233 nM | 177 nM |  |  | 
Cn1nc(C(C)(C)C)cc1Nc1cccc(-c2cnc3cc(-c4ccc(S(C)(=O)=O)cc4)ccn23)n1 | 688 nM | 54.2 nM | 4.3 nM | 5.32 nM |  |  | 
Cn1cc(-c2ccn3c(-c4cccc(Nc5ccc(OCCN6CCOCC6)cc5)n4)cnc3c2)cn1 | > 1000 nM | 7.1 nM | 1 nM | 1.83 nM |  |  | 
COc1cc(Nc2cccc(-c3cnc4cc(-c5cnn(C)c5)ccn34)n2)cc(OC)c1OC | 960 nM | 105 nM | 6.95 nM | 27.5 nM |  |  | 
Cn1cc(-c2ccn3c(-c4cccc(Cl)n4)cnc3c2)cn1 | > 1000 nM | 458 nM | 28.7 nM | 228 nM |  |  | 
Cn1cc(-c2ccn3c(-c4cccc(Nc5ccc(OCCN6CCCC6)cc5)n4)cnc3c2)cn1 | > 1000 nM | 12.5 nM | 0.77 nM | 2.21 nM |  |  | 
CC(C)(C)c1ccc(Nc2cccc(-c3cnc4cc(-c5ccc(S(C)(=O)=O)cc5)ccn34)n2)cc1 | > 1000 nM | > 1000 nM | 110 nM | 203 nM |  |  | 
Cn1cc(-c2ccn3c(-c4cccc(NC5CCN(C(=O)OC(C)(C)C)CC5)n4)cnc3c2)cn1 | > 1000 nM | 97.5 nM | 17.2 nM | 18.2 nM |  |  | 
Cn1cc(-c2ccn3c(-c4cccc(Nc5ccc6c(c5)OCCO6)n4)cnc3c2)cn1 | > 1000 nM | 9.98 nM | 1.72 nM | 0.87 nM |  |  | 
